# Screening results: PubChem, The Scripps Research Institute Molecular Screening Center
# Sampled rows, rich in hits. Any-hit rate of the full collection: about 2.9%.
# CHO-K1 Ca PAM: nonselective calcium activators in parental CHO-K1 cells, primary screen, counter-screen for M1 PAM project, cell-based, Fluo-8 calcium fluorescence, full deck, 1536-well | ATP EC20; 0% at ATP EC20, 100% at ATP max | activation, % at 3 µM | actives 0.02% (n = 360,000) | AID 602247, 2012;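 active = activation above the run cutoff, the mean activation of all test compounds plus 3 SD, cut at about 40% in these data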;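 note: peak over basal fluorescence ratio in a 140 s read after ATP addition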
# OX1R antag-1: OX1R (HCRTR1) antagonists, primary screen, fluorescence, CHO/OX1R cells, Fluo-8 calcium, orexin A; Orexin/Hypocretin receptor type 1 (Homo sapiens), O43613; actives 0.43% (n = 330,000); inhibition, % at 5 µM; Fluo-8 calcium fluorescence;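 active = inhibition above its plate's threshold, mean inhibition of all tested compounds on the plate plus 3 SD, cut at about 37% in these data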;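 note: 0% = orexin A challenge wells and 100% = SB-334867-A antagonist wells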
# Target sequence (O43613 whole entry, looked up): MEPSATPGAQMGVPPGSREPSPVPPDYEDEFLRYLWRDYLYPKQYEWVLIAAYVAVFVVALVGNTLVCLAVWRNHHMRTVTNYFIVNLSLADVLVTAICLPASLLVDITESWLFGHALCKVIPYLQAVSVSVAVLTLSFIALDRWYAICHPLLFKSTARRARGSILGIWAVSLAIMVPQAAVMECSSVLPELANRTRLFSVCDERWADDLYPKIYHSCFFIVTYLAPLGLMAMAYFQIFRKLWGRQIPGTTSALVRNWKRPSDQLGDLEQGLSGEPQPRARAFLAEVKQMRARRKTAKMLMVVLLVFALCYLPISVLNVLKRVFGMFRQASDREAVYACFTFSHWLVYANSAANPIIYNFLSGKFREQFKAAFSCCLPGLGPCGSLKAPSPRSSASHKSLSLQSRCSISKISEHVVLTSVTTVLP
# CHO-K1 Ca antag: M1 antagonist counterscreen hit in parental CHO-K1 cells | ATP-induced calcium, Fluo-8 fluorescence | inhibition, % at 3 µM | actives 0.6% (n = 360,000) | AID 602250;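 active = inhibition above a per-plate cutoff, the plate's mean sample inhibition plus 3 SD, cut at about 24% in these data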;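 note: 0% = DMSO plus EC80 ATP and 100% = DMSO alone without ATP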
# CHO-K1 Ca ag: counter-screen for M1 agonists: effect in parental CHO-K1 cells; actives 0.48% (n = 360,000); AID 602248, 2012; Fluo-8 calcium fluorescence; scaled to maximal ATP response, vehicle zero; activation, % at 3 µM; in the data active = activation above about 15%;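 note: untransfected CHO-K1 host cells lacking M1 receptor as counterscreen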
# CHO parental Ca: ATP-evoked calcium signal inhibitors, parental CHO, primary screen, counter-screen for OX1R antagonist project, cell-based, fluorescence, Fluo-8 calcium dye; parental CHO-K1, ATP-induced calcium, Fluo-8 fluorescence; inhibition, % at 5.6 µM; actives 0.63% (n = 330,000); AID 463079, 2010;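 active = inhibition above that plate's mean sample inhibition plus 3 SD, cut at about 26% in these data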;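 note: 0% = ATP-challenged DMSO wells and 100% = DMSO wells without ATP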
#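 Material – parental CHO cells · Reagent – ATP stimulus · Compound – single nominal dose of 5.6 µM per compound · Detection – Fluo-8 fluorescence · Read-out basis – percent inhibition of calcium signal · Controls – ATP-challenged DMSO wells low, unchallenged DMSO wells high · Repeats – no replicates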
# OX1R antag-2: antagonists of human orexin 1 receptor (OX1R); Orexin/Hypocretin receptor type 1 (Homo sapiens), O43613; OX1R-expressing cells, FRET antagonist read-out; inhibition, % at 6.6 µM; actives 1.8% (n = 330,000); AID 485270, 2010; in the data active = inhibition mostly above about 38%, no sharp cut-off; inactive = mostly below about 40%;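 note: 0% = agonist challenge alone and 100% = reference antagonist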
# Numbers without * were called inactive; · = no result given.
SMILES,CHO-K1 Ca PAM,OX1R antag-1,CHO-K1 Ca antag,CHO-K1 Ca ag,CHO parental Ca,OX1R antag-2
CCOC(=O)C1=C(C)Nc2ccccc2N=C1NC(=O)c1oc2ccccc2c1COC,0.9,-13.5,-1.4,5.5,-6.2,30.4*
O=c1ncn(-c2cccc(Cl)c2)c2ccccc12,8.2,-8.2,-9.8,0.6,-8.2,1.6
CC(C)OC(=O)NC(C)(C)COC(=O)Nc1cccc(Cl)c1,-0.8,20.5,4.7,4.5,35.1*,31.1
CC1CCCCC12NC(=O)N(CC(=O)Nc1ccc(OC(F)F)cc1)C2=O (stereo unspecified),-1.9,4.9,-22.0,-1.0,-10.0,-3.8
COc1cccc(OC)c1C(=O)Nc1sc2c(c1C#N)CCC2,-22.2,-11.4,10.5,-0.6,-6.2,54.8*
O=C(c1ccco1)N1CCN(c2ccc(Cl)c(Cl)c2)CC1,-14.6,6.2,26.2*,5.8,-6.6,12.8
OCC#CCSc1nnc(-c2ccncc2)o1,3.8,-7.9,37.4*,-0.9,-5.4,6.2
CCC(C)NC(=O)C(NS(=O)(=O)c1cccc2nsnc12)c1ccccc1 (stereo unspecified),10.1,-30.0,-6.5,-0.3,-11.6,28.1
COc1ccc(-c2n(CC(=O)OC3CC(C)CCC3C(C)C)c3ccccc3[n+]2C)cc1 (stereo unspecified),-3.8,·,24.2*,5.6,·,·
O=C(CCS(=O)(=O)c1cccc2nsnc12)NC1CCCCCC1,17.3,-5.5,-3.5,0.4,-15.1,65.6
COc1ccc(NS(=O)(=O)c2cc(NC(=O)c3ccc(=O)[nH]n3)ccc2C)cc1,1.4,-10.8,6.1,-0.3,-12.0,-1.1
COc1ccc(CC(=O)NC(C)c2nnc(SCC(=O)c3ccc(Br)cc3)n2C)cc1 (stereo unspecified),2.1,-13.1,-16.3,0.7,-18.6,4.2
O=C(O)C1CSCN1S(=O)(=O)c1cccc2nsnc12 (stereo unspecified),-3.1,-6.2,-31.7,-0.4,1.0,40.8*
COc1ccccc1CCNC(=O)C(=O)NCCC1CCCCN1S(=O)(=O)c1ccccc1 (stereo unspecified),11.1,-2.2,1.4,1.1,-30.9,60.0*
N#Cc1c(F)cccc1NCCCn1ccnc1,-14.9,-6.2,14.6,-0.2,-2.0,4.9
CC(/C=C/c1cccc([N+](=O)[O-])c1)=N/NC(=O)c1cccnc1,22.0,-15.0,-1.1,1.4,-14.9,44.1
COc1ccc(CC(NC(C)=O)C(=O)NC2CCN(c3nnnn3-c3ccccc3)CC2)cc1OC (stereo unspecified),·,-7.2,·,·,-9.7,8.5
C=CCN(CC(=O)NC1CCS(=O)(=O)C1)S(=O)(=O)c1ccccc1C(F)(F)F (stereo unspecified),-21.5,-8.2,1.9,-0.9,1.1,2.9
Cc1c(C(=O)NCc2ccc(F)cc2)oc2ccc(S(=O)(=O)N3CCOCC3)cc12,-24.5,-15.4,-6.7,7.7,-20.8,11.8
CN(Cc1ccccc1Cl)C(=O)CNC(=O)C12CC3CC(CC(C3)C1)C2,-5.6,-14.0,-0.4,0.9,0.6,13.1
Cc1ccccc1NC(=O)C(=O)NCC1CCCN1S(=O)(=O)c1cccs1 (stereo unspecified),17.5,-7.1,1.9,0.9,-14.9,33.6*
O=C(COc1ccc2ccccc2c1Br)Nc1ccncc1,-11.7,12.6,10.8,15.4*,41.1*,25.7
CN(Cc1ccccc1)C(=O)COc1cc(Cl)ccc1Cl,8.6,-15.5,-6.0,4.3,-13.4,28.1
O=C(/C=C/c1ccccc1Cl)NCc1ccccc1,18.6,-22.5,-9.1,2.4,-4.8,27.6
Cc1ccc(C)c(NC(=S)N2CCC(NC(=O)C3CCCCC3)CC2)c1,0.6,-9.3,3.2,0.5,-3.9,17.4
SMILES,CHO-K1 Ca PAM,OX1R antag-1,CHO-K1 Ca antag,CHO-K1 Ca ag,CHO parental Ca,OX1R antag-2
O=C(O)c1cc(Br)ccc1NS(=O)(=O)c1cccc2nsnc12,-25.1,-18.4,27.3*,-0.9,-4.5,5.0
O=C(NCCc1ccccc1)/C(=C\c1cccc([N+](=O)[O-])c1)NC(=O)c1ccco1,21.5,-23.4,-14.1,1.1,-12.9,53.0*
Cc1ccc(C2=NS(=O)(=O)N(C)C(C(=O)N3CCCCC3)=C2)cc1,-3.3,-22.1,2.7,0.4,-17.2,11.5
CCCNC(=S)Nc1cccc(C(F)(F)F)c1,-6.2,-5.7,11.4,0.4,-2.7,7.4
CCOC(=O)c1sc(-c2ccccn2)nc1C,17.0,-6.9,-1.8,15.7*,6.1,16.9
CCOC(=O)/C(=C\C=C1/Sc2cc(OCC)c(OCC)cc2N1CC)C(C)=O,-2.4,91.4*,17.8,38.3*,68.8*,9.1
Cc1ccnc(NC(=O)c2cc3ccccc3o2)c1,7.3,-28.6,-3.1,-0.1,-19.2,52.7*
CCCC(=O)NC(=S)Nc1ccc(N2CCN(C(=O)c3cccs3)CC2)cc1,-12.3,-8.8,13.9,15.4*,18.6,21.7
CN(C)S(=O)(=O)c1cccc(NC(=O)CCCc2nc3ccccc3c(=O)[nH]2)c1,14.0,-15.2,1.9,1.3,-3.8,16.1
COC(=O)c1sc2nc(CSc3nc4ccc(C)cc4[nH]3)[nH]c(=O)c2c1C,-5.5,-31.6,4.7,0.4,-17.4,18.0
COc1cccc(N=Nc2ccc3cccnc3c2O)c1,-12.4,53.0*,12.2,38.3*,83.1*,14.7
O=C(OCc1nnc(-c2ccc([N+](=O)[O-])cc2)o1)C1CCN(C(=O)c2ccc(F)cc2)CC1,2.1,5.7,-14.8,5.0,-13.8,38.5*
CCOCCCNC(=O)CCC(=O)NNc1nc2ccccc2c2nc(-c3ccccc3)nn12,15.3,26.2,-5.2,3.6,-16.4,53.2*
O=C(Nc1ccc(Cc2ccncc2)cc1)C1CCC(N2C(=O)C3C4C=CC(C4)C3C2=O)CC1 (stereo unspecified),-1.4,6.5,2.2,18.3*,-8.1,11.1
COc1ccccc1N(C(C)=O)C1=C(Cl)C(=O)c2ccccc2C1=O,-3.2,·,15.1,2.8,·,·
CCCC[C@@]1(C2CCCC2)Cc2cc(OCC(=O)O)c(Cl)c(Cl)c2C1=O,9.0,-8.6,-3.9,-0.1,-16.7,43.0*
CN(Cc1ccccc1)C(=O)COC(=O)c1cc(S(=O)(=O)N(C)C)ccc1N1CCCC1,2.3,-22.8,-1.6,-0.3,-19.3,12.1
